Reference: ChEMBL document CHEMBL5724801, “EUbOPEN Chemogenomics Library - Multiplex” (2024)
“And” between values parts separate entries of the source, which are not always exact repeats. Equal values may be shown once.

Key:
Fibroblast = assay: Multiplex assay against human fibroblast; type: toxicity, cell-based
Outline: (§1)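 Per cents of healthy-nucleus cells form the tubulin, mitochondrial-mass and membrane-permeability phenotype values. Live cells were stained at seeding with Hoechst33342, BioTracker Green Microtubule Cytoskeleton Dye, MitoTracker Red and Annexin V Alexa Fluor 680. After compound addition they were imaged on a CQ1 microscope at 37°C and 5% CO2, and CellPathfinder machine-learning gating split them into Hoechst high-intensity objects or normal cells, normal cells into healthy, pyknosed or fragmented nuclei, and pyknosed cells into mitotic or apoptotic.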

HEK-293T = assay: Multiplex assay against HEK293T; type: toxicity, cell-based; settings: human; outline: as §1
[1] = 12 h, 1 µM, compound concentration 1 uM
[2] = 12 h, 10 µM, compound concentration 10 uM
[3] = 24 h, 1 µM, compound concentration 1 uM
[4] = 24 h, 10 µM, compound concentration 10 uM
[5] = 48 h, 1 µM, compound concentration 1 uM
[6] = 48 h, 10 µM, compound concentration 10 uM

## Cc1ccc(-c2c(C(=O)CF)n(CCCO)c3ncnc(N)c23)cc1
Fibroblast; [1]
  Population Apoptotic (%): 36% and 12.9%
  Population Fragmented Nuclei (%): 17.65% and 9.49%
  Population Healthy Nuclei (%): 63.97% and 78.26%
  Population Hoechst High Intensity Objects (%): 0%
  Population Membrane Permeable-Phenotype (%): 1.15% and 2.53%
  Population Mitochondria Different-Phenotype (%): 9.2% and 6.06%
  Population Mitotic Cells (%): 64% and 87.1%
  Population Normal (%): 100%
  Population Pyknosed Nuclei (%): 18.38% and 12.25%
  Population Tubulin-Different-Phenotype (%): 13.79% and 12.12%
  Total Cell Count: 136 and 253
Fibroblast; [2]
  Population Apoptotic (%): 6.98% and 18.18%
  Population Fragmented Nuclei (%): 10.16% and 6%
  Population Healthy Nuclei (%): 66.84% and 77.5%
  Population Hoechst High Intensity Objects (%): 0%
  Population Membrane Permeable-Phenotype (%): 4% and 4.52%
  Population Mitochondria Different-Phenotype (%): 8% and 11.61%
  Population Mitotic Cells (%): 93.02% and 81.82%
  Population Normal (%): 100%
  Population Pyknosed Nuclei (%): 22.99% and 16.5%
  Population Tubulin-Different-Phenotype (%): 19.2% and 29.03%
  Total Cell Count: 187 and 200
Fibroblast; [3]
  Population Apoptotic (%): 12.12% and 12%
  Population Healthy Nuclei (%): 62.58% and 87.98%
  Population Hoechst High Intensity Objects (%): 0%
  Population Membrane Permeable-Phenotype (%): 6.86% and 1.32%
  Population Mitochondria Different-Phenotype (%): 2.94% and 5.29%
  Population Mitotic Cells (%): 87.88% and 88%
  Population Normal (%): 100%
  Population Pyknosed Nuclei (%): 20.25% and 9.69%
  Population Tubulin-Different-Phenotype (%): 14.71% and 10.57%
  Total Cell Count: 163 and 258
Fibroblast; [4]
  Population Apoptotic (%): 9.3% and 10%
  Population Fragmented Nuclei (%): 8.8% and 4.95%
  Population Healthy Nuclei (%): 71.3% and 85.15%
  Population Hoechst High Intensity Objects (%): 0%
  Population Membrane Permeable-Phenotype (%): 8.44% and 2.33%
  Population Mitochondria Different-Phenotype (%): 4.55% and 5.81%
  Population Mitotic Cells (%): 90.7% and 90%
  Population Normal (%): 100%
  Population Pyknosed Nuclei (%): 19.91% and 9.9%
  Population Tubulin-Different-Phenotype (%): 23.38% and 29.07%
  Total Cell Count: 216 and 202
Fibroblast; [5]
  Population Apoptotic (%): 26.67% and 20%
  Population Healthy Nuclei (%): 73.05% and 89.29%
  Population Hoechst High Intensity Objects (%): 0%
  Population Membrane Permeable-Phenotype (%): 1.64% and 1.78%
  Population Mitotic Cells (%): 73.33% and 80%
  Population Normal (%): 100%
  Population Pyknosed Nuclei (%): 8.98% and 7.94%
  Population Tubulin-Different-Phenotype (%): 7.38% and 16.44%
  Total Cell Count: 167 and 252
Fibroblast; [6]
  Population Apoptotic (%): 9.09% and 27.27%
  Population Fragmented Nuclei (%): 7.76% and 9.13%
  Population Healthy Nuclei (%): 87.21% and 80.29%
  Population Hoechst High Intensity Objects (%): 0%
  Population Membrane Permeable-Phenotype (%): 1.57% and 0.6%
  Population Mitochondria Different-Phenotype (%): 8.9% and 2.4%
  Population Mitotic Cells (%): 90.91% and 72.73%
  Population Normal (%): 100%
  Population Pyknosed Nuclei (%): 5.02% and 10.58%
  Population Tubulin-Different-Phenotype (%): 9.42% and 27.54%
  Total Cell Count: 219 and 208
HEK-293T; [1]
  Population Apoptotic (%): 10.53% and 14.63%
  Population Fragmented Nuclei (%): 2.38% and 4.08%
  Population Hoechst High Intensity Objects (%): 0%
  Population Membrane Permeable-Phenotype (%): 0% and 5.56%
  Population Mitotic Cells (%): 89.47% and 85.37%
  Population Normal (%): 100%
  Population Pyknosed Nuclei (%): 38.78% and 83.67%
  Total Cell Count: 294 and 147
HEK-293T; [2]
  Population Apoptotic (%): 9.68% and 15.93%
  Population Fragmented Nuclei (%): 5.7% and 4.44%
  Population Hoechst High Intensity Objects (%): 0.33% and 0%
  Population Membrane Permeable-Phenotype (%): 1.91% and 0%
  Population Mitochondria Different-Phenotype (%): 38.22% and 25%
  Population Mitotic Cells (%): 90.32% and 84.07%
  Population Normal (%): 99.67% and 100%
  Population Pyknosed Nuclei (%): 41.61% and 83.7%
  Population Tubulin-Different-Phenotype (%): 17.83% and 37.5%
  Total Cell Count: 299 and 135
HEK-293T; [3]
  Population Apoptotic (%): 6.73% and 15.13%
  Population Fragmented Nuclei (%): 3.4% and 2.5%
  Population Hoechst High Intensity Objects (%): 0%
  Population Membrane Permeable-Phenotype (%): 2.86% and 0%
  Population Mitochondria Different-Phenotype (%): 14.57% and 8.11%
  Population Mitotic Cells (%): 93.27% and 84.87%
  Population Normal (%): 100%
  Population Tubulin-Different-Phenotype (%): 10.86% and 5.41%
